Experimental data: ChEMBL document CHEMBL3232832, “Derivatives of dibenzothiophene for positron emission tomography imaging of α7-nicotinic acetylcholine receptors” (J Med Chem, 2013); call rule not given here

Assays:
[1] = system: Striatum; test: Drug uptake in CD-1 mouse striatum at 0.07 mCi, iv after 90 mins co-administered with SSR180711; format: ADME, organism-based; conditions: in vivo, 1.5 h
Summary of the method: (§1)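 Male CD-1 mice. [18F]tracer (0.07 mCi, SA 7900 mCi/µmol, 0.2 mL) co-injected i.v. with blocker at 0 (vehicle), 0.02, 0.2, 1 or 3 mg/kg. Blocker dissolved in saline:alcohol 9:1, pH 5.5. Brain regions harvested at 90 min and gamma-counted. %ID/g, mean ± SD, n=3 per dose; ANOVA versus controls.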

[2] = Drug uptake in CD-1 mouse superior and inferior colliculus at 70 uCi, iv after 90 mins in presence of nicotine; format: ADME, organism-based; conditions: in vivo, 1.5 h
[3] = system: Cerebellum; test: Drug uptake in CD-1 mouse cerebellum at 70 uCi, iv after 90 mins in presence of cytisine; format: ADME, organism-based; conditions: in vivo, 1.5 h
Summary of the method: (§2)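 Male CD-1 mice, n=3. […] [18F] radiotracer (70 µCi, SA ~14000 mCi/µmol) given i.v. 5 min later. Regions harvested at 90 min, gamma counted, expressed as %ID/g.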

[4] = Drug uptake in CD-1 mouse superior and inferior colliculus at 70 uCi, iv administered 10 mins post ondansetron challenge measured after 90 mins; format: ADME, organism-based; conditions: in vivo, 1.5 h
Summary of the method: (§3)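 Male CD-1 mice (25–30 g). […] Brains removed 90 min later and dissected on ice. Regions weighed and gamma-counted against injectate standards. Result as %ID/g, mean ± SD, n=3; ANOVA versus controls.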

[5] = system: Hippocampus; test: Drug uptake in CD-1 mouse hippocampus at 0.07 mCi, iv after 90 mins relative to drug uptake in CD-1 mouse cerebellum; format: ADME, organism-based; conditions: in vivo, 1.5 h
[6] = system: Cortex; test: Drug uptake in CD-1 mouse cortex at 70 uCi, iv administered 10 mins post SSR180711 challenge measured after 90 mins; format: ADME, organism-based; conditions: in vivo, 1.5 h
[7] = system: Hippocampus; test: Drug uptake in CD-1 mouse hippocampus at 70 uCi, iv administered 10 mins post ondansetron challenge measured after 90 mins; format: ADME, organism-based; conditions: in vivo, 1.5 h
Summary of the method: (§4)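 Male CD-1 mice, n=3. Drug at 2 mg/kg s.c. in saline:DMSO 5:1, with vehicle controls. [18F] radiotracer (70 µCi, SA ~14000 mCi/µmol) given i.v. 10 min later. Regions harvested 90 min after tracer, gamma counted, expressed as %ID/g. Compared by single-factor ANOVA.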

[8] = system: Hippocampus; test: Drug uptake in CD-1 mouse hippocampus at 70 uCi, iv after 90 mins in presence of cytisine; format: ADME, organism-based; conditions: in vivo, 1.5 h; summary of the method: as §2
[9] = system: Brain; test: Drug uptake in CD-1 mouse other brain region at 70 uCi, iv after 90 mins in presence of cytisine; format: ADME, organism-based; conditions: in vivo, 1.5 h
[10] = Drug uptake in CD-1 mouse superior and inferior colliculus at 70 uCi, iv after 90 mins in presence of cytisine; format: ADME, organism-based; conditions: in vivo, 1.5 h
[11] = system: Cortex; test: Drug uptake in CD-1 mouse cortex at 70 uCi, iv administered 10 mins post SCH23390 challenge measured after 90 mins; format: ADME, organism-based; conditions: in vivo, 1.5 h; summary of the method: as §4
[12] = system: Cortex; test: Drug uptake in CD-1 mouse cortex at 70 uCi, iv after 90 mins in presence of cytisine; format: ADME, organism-based; conditions: in vivo, 1.5 h; summary of the method: as §2
[13] = Drug uptake in CD-1 mouse frontal cortex at 70 uCi, iv followed by compound washout by gamma-counting analysis; format: ADME, organism-based; conditions: in vivo
Summary of the method: (§5)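 Male CD-1 mice (25–30 g), three per time point. [18F] radiotracer (70 µCi, SA 8000–12000 mCi/µmol, in 0.2 mL saline) given by tail vein. Killed at several times up to 90 min. Dissected regions weighed and gamma counted against injectate standards, giving %ID/g.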

[14] = system: Striatum; test: Drug uptake in CD-1 mouse striatum at 70 uCi, iv followed by compound washout by gamma-counting analysis; format: ADME, organism-based; conditions: in vivo
Summary of the method: (§6)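 Male CD-1 mice (25–30 g) given [18F]radioligand i.v. into a lateral tail vein (70 µCi, 8000–12000 mCi/µmol, in 0.2 mL saline). Killed by cervical dislocation at various times, three per time point. Brains dissected on ice; regions weighed and gamma-counted with injectate standards. Result as %ID/g.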

[15] = system: Brain; test: Drug uptake in CD-1 mouse other brain region at 70 uCi, iv administered 10 mins post SCH23390 challenge measured after 90 mins; format: ADME, organism-based; conditions: in vivo, 1.5 h; summary of the method: as §4
[16] = Drug uptake in CD-1 mouse superior and inferior colliculus at 70 uCi, iv administered 10 mins post SCH23390 challenge measured after 90 mins; format: ADME, organism-based; conditions: in vivo, 1.5 h; summary of the method: as §3
[17] = system: Cerebellum; test: Drug uptake in CD-1 mouse cerebellum at 70 uCi, iv administered 10 mins post SSR180711 challenge measured after 90 mins; format: ADME, organism-based; conditions: in vivo, 1.5 h
[18] = system: Nucleic Acid; test: Ratio of drug uptake from hippocampus to cerebellum in CD-1 mouse after 90 mins; format: ADME, nucleic-acid assay; conditions: 1.5 h
[19] = system: Hippocampus; test: Drug uptake in CD-1 mouse hippocampus at 70 uCi, iv administered 10 mins post SCH23390 challenge measured after 90 mins; format: ADME, organism-based; conditions: in vivo, 1.5 h; summary of the method: as §4
[20] = system: Cerebellum; test: Drug uptake in CD-1 mouse cerebellum at 70 uCi, iv followed by compound washout by gamma-counting analysis; format: ADME, organism-based; conditions: in vivo; summary of the method: as §5
[21] = system: Brain; test: Drug uptake in CD-1 mouse other brain region at 70 uCi, iv administered 10 mins post SSR180711 challenge measured after 90 mins; format: ADME, organism-based; conditions: in vivo, 1.5 h
[22] = system: Cerebellum; test: Drug uptake in CD-1 mouse cerebellum at 70 uCi, iv after 90 mins in presence of nicotine; format: ADME, organism-based; conditions: in vivo, 1.5 h; summary of the method: as §2
[23] = system: Cerebellum; test: Drug uptake in CD-1 mouse cerebellum at 0.07 mCi, iv after 90 mins co-administered with 3 mg/kg SSR180711; format: ADME, organism-based; design: dose 3 mg/kg, route intravenous; conditions: in vivo, 1.5 h
Summary of the method: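 Male CD-1 mice (25–30 g), three per dose. Blocker in saline:ethanol 9:1 pH 5.5, given i.v. with [18F] radiotracer (70 µCi, SA 7900 mCi/µmol). Blocker doses 0, 0.02, 0.2, 1 and 3 mg/kg. Regions dissected 90 min later and gamma counted. Expressed as %ID/g, mean ± SD.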

[24] = system: Thalamus; test: Drug uptake in CD-1 mouse thalamus at 70 uCi, iv followed by compound washout by gamma-counting analysis; format: ADME, organism-based; conditions: in vivo; summary of the method: as §6
[25] = system: Cerebellum; test: Drug uptake in CD-1 mouse cerebellum at 70 uCi, iv administered 10 mins post ondansetron challenge measured after 90 mins; format: ADME, organism-based; conditions: in vivo, 1.5 h; summary of the method: as §4
[26] = system: Thalamus; test: Drug uptake in CD-1 mouse thalamus at 0.07 mCi, iv after 90 mins co-administered with SSR180711; format: ADME, organism-based; conditions: in vivo, 1.5 h; summary of the method: as §1
[27] = Drug uptake in CD-1 mouse superior and inferior colliculus at 70 uCi, iv administered 10 mins post naltrindole challenge measured after 90 mins; format: ADME, organism-based; conditions: in vivo, 1.5 h; summary of the method: as §3
[28] = system: Cortex; test: Drug uptake in CD-1 mouse cortex at 70 uCi, iv administered 10 mins post ketanserin challenge measured after 90 mins; format: ADME, organism-based; conditions: in vivo, 1.5 h; summary of the method: as §4
[29] = system: Cerebellum; test: Drug uptake in CD-1 mouse cerebellum at 70 uCi, iv administered 10 mins post ketanserin challenge measured after 90 mins; format: ADME, organism-based; conditions: in vivo, 1.5 h; summary of the method: as §4
[30] = system: Cortex; test: Drug uptake in CD-1 mouse cortex at 70 uCi, iv administered 10 mins post naltrindole challenge measured after 90 mins; format: ADME, organism-based; conditions: in vivo, 1.5 h; summary of the method: as §4
[31] = system: Cerebellum; test: Drug uptake in CD-1 mouse cerebellum at 0.07 mCi, iv after 90 mins in presence of 3-(1,4-Diazabicyclo[3.2.2]nonan-4-yl)-6-fluorodibenzo[b,d]thiophene 5,5-Dioxide; format: ADME, organism-based; conditions: in vivo, 1.5 h
Summary of the method: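 Male CD-1 mice, n=3. [18F] radiotracer (70 µCi, 0.2 mL) given i.v. together with unlabeled blocker in saline pH 5.5. Brain regions dissected at 90 min, gamma counted, expressed as %ID/g.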

[32] = system: Hippocampus; test: Drug uptake in CD-1 mouse hippocampus at 70 uCi, iv administered 10 mins post spiperone challenge measured after 90 mins; format: ADME, organism-based; conditions: in vivo, 1.5 h; summary of the method: as §4

SMILES: O=S1(=O)c2cc(N3CCN4CCC3CC4)ccc2-c2cccc([18F])c21
- Drug uptake [1]: Not Active
- Drug uptake [2]: Not Active
- Drug uptake [3]: Not Active
- Drug uptake [4]: Active
- Drug uptake [5]: 94%
- Drug uptake [6]: Not Active
- Drug uptake [7]: Active
- Drug uptake [8]: Not Active
- Drug uptake [9]: Not Active
- Drug uptake [10]: Not Active
- Drug uptake [11]: Active
- Drug uptake [12]: Not Active
- Drug uptake [13]: Active
- Drug uptake [14]: Active
- Drug uptake [15]: Active
- Drug uptake [16]: Active
- Drug uptake [17]: Not Active
- Ratio [18]: 5.5
- Drug uptake [19]: Active
- Drug uptake [20]: Active
- Drug uptake [21]: Not Active
- Drug uptake [22]: Active
- Drug uptake [23]: Not Active
- Drug uptake [24]: Active
- Drug uptake [25]: Active
- Drug uptake [26]: Not Active
- Drug uptake [27]: Active
- Drug uptake [28]: Active
- Drug uptake [29]: Active
- Drug uptake [30]: Active
- Drug uptake [31]: Active
- Drug uptake [32]: Active
